# High-throughput results deposited in PubChem by The Scripps Research Institute Molecular Screening Center.
# Only some compounds are listed: those with a hit (about 3.9% of all), similar ones and a draw of the others.
# CHRM1 agonist: human M1 muscarinic receptor agonism | activation, % at 3 µM | P11229 | hit rate 0.33% among 360,000 | CHO-K1 hM1, Fluo-8 calcium fluorescence, agonist mode; 0% DMSO, 100% acetylcholine EC100;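 active = activation above the run's mean compound activation plus 3 SD, cut at about 16% in these data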;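 also: peak over basal fluorescence ratio within a 140 s kinetic read after compound addition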
# M1 PAM: positive allosteric modulators of human M1 muscarinic receptor; activation, % at 3 µM; P11229; CHO-K1 hM1, Fluo-8 calcium fluorescence, ACh EC20; 0% = ACh EC20, 100% = maximal ACh; hit rate 0.088% among 360,000; in the data active = activation above about 19%, passing the limit was not always enough
# TAAR1 antag: human TAAR1 antagonism. hit rate 1.5% among 360,000. AID 624466. inhibition, % at 3 µM. Q96RJ0. CHO RD-HGA16 TAAR1, Fluo-8 calcium fluorescence, antagonist;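 active = inhibition above a per-plate cutoff, the mean inhibition of test compounds on that plate plus 3 SD, cut at about 49% in these data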;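 also: 0% = DMSO plus EC80 beta-PEA response and 100% = DMSO alone without agonist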
# Target sequence (Q96RJ0 whole entry, looked up): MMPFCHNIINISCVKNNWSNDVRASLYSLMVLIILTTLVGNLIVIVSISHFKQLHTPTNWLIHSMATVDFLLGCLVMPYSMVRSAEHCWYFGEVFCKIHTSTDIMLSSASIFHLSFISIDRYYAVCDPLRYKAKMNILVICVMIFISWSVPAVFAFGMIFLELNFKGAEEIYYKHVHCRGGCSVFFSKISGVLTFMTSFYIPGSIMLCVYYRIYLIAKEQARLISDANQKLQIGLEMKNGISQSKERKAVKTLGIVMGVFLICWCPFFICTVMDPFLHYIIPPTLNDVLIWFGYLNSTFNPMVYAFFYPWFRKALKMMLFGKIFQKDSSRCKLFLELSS
#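 Assay system: CHO-derived RD-HGA16 cells stably expressing human TAAR1 plus Gα16. Timing: 140 s kinetic read after compound, 140 s after agonist. Technique: kinetic Fluo-8 calcium fluorescence measurement. Measure: % inhibition of agonist calcium response.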
# TAAR1 agonist: agonists of human TAAR1; hit rate 0.99% among 360,000; CHO RD-HGA16 TAAR1, Fluo-8 calcium fluorescence; vehicle wells 0%, saturating PEA agonist 100%; activation, % at 3 µM; AID 624467; Q96RJ0;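 active = activation above the mean activation of all test compounds in the run plus 3 SD, cut at about 38% in these data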
#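 Assay system – CHO-derived RD-HGA16 cells with stable Gα16 and human TAAR1 · Compound dosing – one-point dosing at 3 µM (nominal) · Incubation – 17-24 h seeding, 75 min 37 °C dye, 30 min RT · Measured by – kinetic Fluo-8 calcium fluorescence · Control set – DMSO vehicle as 0%, PEA at EC100 as 100% · Repeats – single well for each compound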
# m5-HT2A agonist: activates the mouse 5-HT2A serotonin receptor | P35363 | CHO-K1 mHTR2A beta-arrestin complementation, luminescence; percent of 30 µM serotonin response | activation, % at 7.6 µM | hit rate 0.66% among 360,000;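 active = activation above a run cutoff, the mean activation of all tested compounds plus 3 SD, cut at about 14% in these data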;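 also: 0% = plate median of compound wells and 100% = 30 µM serotonin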
# M1 antag: antagonists of human M1 muscarinic receptor; AID 588852; hit rate 1.3% among 360,000; inhibition, % at 3 µM; P11229; CHO-K1 hM1, Fluo-8 calcium fluorescence, ACh EC80 antagonist;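 active = percent inhibition above its own plate's cutoff, namely the mean of that plate's compound wells plus 3 SD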;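 also: peak over basal fluorescence ratio during 140 s after agonist addition; 0% = ACh EC80 plus DMSO and 100% = DMSO alone without agonist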
# nonsel antag count: nonselective antagonism, TAAR1 counter-screen; inhibition, % at 3 µM; counterscreen cell line, calcium fluorescence, antagonist mode; shares compounds with TAAR1 antag; hit rate 77% among 2,400; in the data active = inhibition above about 22%;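 also: CHO-Ga16 host cells stimulated with ATP at an EC80 level; 0% = agonist EC80 plus vehicle and 100% = vehicle without agonist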
# TAAR1 ant conf: confirmation of human TAAR1 antagonists; hit rate 40% among 2,400; inhibition, % at 3 µM; shares compounds with TAAR1 antag; TAAR1-expressing cells, fluorescence antagonist read-out; in the data active = inhibition above about 49%;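 also: CHO-Ga16 host cells challenged with agonist PEA near its EC80; 0% = agonist at EC80 plus vehicle and 100% = vehicle with no agonist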
# Ga16 ag counter: counter-screen for TAAR1 antagonists: nonselective Ga16 agonists | shares compounds with TAAR1 antag | Ga16-expressing cells, calcium fluorescence, agonist counterscreen | activation, % at 3 µM | hit rate 18% among 2,400; in the data active = activation above about 12%;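 also: 0% = vehicle wells and 100% = saturating stimulus response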
# TAAR1 ag counter: TAAR1 agonism, antagonist counter-screen | hTAAR1 cell line, fluorescence activation, agonist mode | AID 651955 | hit rate 2% among 2,400 | shares compounds with TAAR1 antag | activation, % at 3 µM; in the data active = activation above about 37%;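 also: CHO cells stably expressing TAAR1 with calcium dye readout; 0% = DMSO vehicle and 100% = full agonist response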
# Numbers without * were called inactive; / = no result given; ! = repeats disagree.
SMILES,CHRM1 agonist,M1 PAM,TAAR1 antag,TAAR1 agonist,m5-HT2A agonist,M1 antag,nonsel antag count,TAAR1 ant conf,Ga16 ag counter,TAAR1 ag counter
Cc1nn(-c2ccccc2)c(C)c1NC(=O)COC(=O)c1ccc(Cl)c(N)c1,0,-10,72*,17,4,22,30*,50*,12*,12
CCCn1c(SCC(=O)c2c(C)[nH]c(C)c2C(=O)OCC)nc2ccccc21,-1,-2,49*,12,-3,-3,18,34,10,15
O=S(=O)(c1ccccc1Br)N(Cc1ccccc1)CC(O)COCc1ccccc1 (configuration not stated),0,1,59*,5,-1,-7,13,18,3,6
Clc1ccc(-c2noc3c2-c2nc(Cc4cccc5ccccc45)sc2CC3)cc1,-2,-3,-2,12,3,16,/,/,/,/
CC(=O)c1ccc(N2CCN(C(=O)CCCc3nc4ccccc4s3)CC2)cc1,1,-15,60*,15,2,11,34*,46,11,6
Fc1ccc(-n2cc(-c3ccccc3)c3c(N4CCOCC4)ncnc32)cc1,-2,-10,67*,8,-13,33*,15,36,7,17
COc1ccc(CN(C)C(=O)c2ccc(OCC(=O)Nc3cccc(C(F)(F)F)c3)c(OC)c2)c(OC)c1,1,-7,36,4,-6,16,/,/,/,/
Cc1ccc(-n2c(-c3ccccc3)c[n+]3c2CCC3)cc1,-5,1,-4,6,1,-7,/,/,/,/
CC[C@@H](C)[C@@H](C(=O)N1CCN(C(=O)OC(C)(C)C)CC1)n1cc(CCCCNC(=O)OC(C)(C)C)nn1,-1,-24,69*,25,12,36*,42*,61*,13*,13
Cn1c(N)c(C(=O)COC(=O)CCC2CCCCC2)c(=O)n(C)c1=O,-10,-9,-15,13,4,4,/,/,/,/
COc1ccccc1OCCCOc1ccc(/C=C2\SC(=O)NC2=O)cc1OC,0,-3,82*,11,-4,2,34*,53*,9,5
O=C(c1ccc(CS(=O)Cc2ccccc2Cl)o1)N1CCN(c2ccccn2)CC1 (configuration not stated),-2,6,49*,17,-4,-7,15,32,8,6
COc1ccc(S(=O)(=O)N(C)c2ccc(C(=O)NCC3CCCO3)cc2)cc1OC (configuration not stated),4,9,-17,0,12,-6,/,/,/,/
Cc1nc(-c2cccc(NC(=O)c3ccc(Cl)c(S(=O)(=O)N4CCCC4)c3)c2)cs1,-1,-12,62*,11,-3,11,26*,45,10,6
CCN1CCCC1CNC(=O)c1cc(COc2ccc(C)c(C)c2)on1 (configuration not stated),-5,7,-8,1,2,-3,/,/,/,/
CCOC(=O)Cc1csc(/N=C/c2c(O)n(-c3ccccc3C(F)(F)F)c(=O)c3ccccc23)n1,0,-14,75*,16,4,25,34*,56*,9,9
NC1=NC[C@H](Cc2ccc(O)cc2)N1CCCCC1CCCCC1,-11,-23,-2,9,-13,25,/,/,/,/
CC[C@@H](C)[C@@H]1CN([C@@H](C)CN2CCC[C@H]2CN2C(N)=NC[C@H]2CC(C)C)C(=N)N1CCCC1CCCC1,-11,-25,-25,5,-5,19,/,/,/,/
O=C(COc1cccc(Cl)c1)Nc1nc(-c2ccc(S(=O)(=O)N3CCOCC3)cc2)cs1,-2,-7,42,14,1,7,/,/,/,/
O=C(N/N=C/c1ccccc1F)c1ccccc1OCc1ccccc1,-4,0,51*,7,-8,10,9,35,4,4
CN(C)CCCNc1nc2cc(-c3ccc4c(ccn4C)c3)sc2c(=O)n1C,-1,3,-4,-1,0,-6,/,/,/,/
COc1cccc(CNn2c(-c3cccc(C)c3)nc3ccccc3c2=O)c1O,-4,-3,54*,4,2,4,13,39,7,5
COC(=O)c1nccnc1N,-3,0,103*,-2,8,-9,3,1,1,3
CCOC(=O)c1cc(NC(=O)Cc2ccc(S(=O)(=O)N3CCOCC3)s2)cc(C(=O)OCC)c1,-2,-10,76*,12,3,29,29*,45,11,11
CC(=O)Nc1ccc(C(=O)N/N=C/c2ccccc2OCc2ccccc2)cc1,-4,-18,52*,13,-8,5,32*,42,6,5
SMILES,CHRM1 agonist,M1 PAM,TAAR1 antag,TAAR1 agonist,m5-HT2A agonist,M1 antag,nonsel antag count,TAAR1 ant conf,Ga16 ag counter,TAAR1 ag counter
C#CCNC(=O)C1=C[C@H](c2csc3ccccc23)C[C@H](OCc2ccc(CO)cc2)O1,-2,-16,65*,31,2,28,24*,40,9,10
c1ccc(C2Nc3ccccc3C3OCCCC23)cc1 (configuration not stated),-6,4,-9,0,-3,-11,/,/,/,/
O=C(C1CC1)N1CCN(c2nc3ccccc3s2)CC1,0,-4,2,1,0,4,/,/,/,/
C=CCn1c(SCC)nc(O)cc1=O,-4,-1,-1,14,5,7,/,/,/,/
Cc1cc(C)cc(NC(=O)Nc2ccc3c(c2)N(C)C(=O)CS3)c1,-2,-29,82*,7,-8,44*,43*,51*,11,7
C=C1C(=O)OC2CC1C(OC(C)=O)CC(C)=CCCC(C)=CCCC2(C)O (configuration not stated),-3,6,7,0,-5,-4,/,/,/,/
CCCCC(=O)N(C)c1c(CC)nc2c(OCC(N)=O)cccn12,-4,7,10,0,0,-14,/,/,/,/
CSCC[C@H](NC(=O)OC(C)(C)C)C(=O)N1CCC(C(=O)N[C@@H](C)C(=O)NCc2ccc(F)cc2)CC1,-2,4,-6,0,-1,-6,/,/,/,/
